Activity calls are given as the source filed them. The rule behind the calls is not given here.
Legend:
RPMI-8226 [1] = experiment: Induction of apoptosis in human RPMI-8226 cells assessed as early apoptotic cells at 1 uM for 6 days by annexin-V based propidium iodide staining based flow cytometric analysis (reference value: 6.19%); type: functional; conditions: time 6 day
MM1.S [2] = experiment: Induction of apoptosis in human MM1.S cells assessed as early apoptotic cells at 1 uM for 3 days by annexin-V based propidium iodide staining based flow cytometric analysis (reference value: 5.51%); type: functional; conditions: time 3 day
MM1.S [3] = experiment: Induction of apoptosis in human MM1.S cells assessed as late apoptotic cells at 1 uM for 3 days by annexin-V based propidium iodide staining based flow cytometric analysis (reference value: 0.15%); type: functional; conditions: time 3 day
MM1.S [4] = experiment: Induction of apoptosis in human MM1.S cells assessed as necrotic cells at 1 uM for 3 days by annexin-V based propidium iodide staining based flow cytometric analysis (reference value: 0.064%); type: functional; conditions: time 3 day
RPMI-8226 [5] = experiment: Effect on human RPMI-8226 cells assessed as change in IRF4 mRNA level at 1 uM for 3 days by ChIP-qPCR analysis; type: functional, cell-based; conditions: time 3.0 day
Outline: (§1)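 ChIP-qPCR for H3K79me2 at IRF4-MYC signaling genes after 1 μM inhibitor or DMSO for 3 days. Signal normalized to input DNA. An intergenic region 28 kb upstream of KLF2 served as negative control. Mean of 3 replications ± SEM.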

MM1.S [6] = experiment: Effect on human MM1.S cells assessed as change in KLF2 mRNA level at 1 uM for 3 days by ChIP-qPCR analysis; type: functional, cell-based; conditions: time 3.0 day; outline: as §1
RPMI-8226 [7] = experiment: Upregulation of IFN in human RPMI-8226 cells assessed as increase in IFITM1 gene at 1 uM for 6 days by qRT-PCR analysis; type: functional, cell-based; conditions: time 6.0 day
MM1.S [8] = experiment: Downregulation of H3K79me2 level in human MM1.S cells at 1 uM for 3 days by ChIP-qPCR analysis; type: functional, cell-based; conditions: time 3.0 day; outline: as §1
RPMI-8226 [9] = experiment: Upregulation of AGPAT9 gene in human RPMI-8226 cells at 1 uM for 6 days by; type: functional, cell-based; conditions: time 6.0 day
RPMI-8226 [10] = experiment: Upregulation of BATF3 gene in human RPMI-8226 cells at 1 uM for 6 days by; type: functional, cell-based; conditions: time 6.0 day
RPMI-8226 [11] = experiment: Upregulation of BMF gene in human RPMI-8226 cells at 1 uM for 6 days by; type: functional, cell-based; conditions: time 6.0 day
RPMI-8226 [12] = experiment: Upregulation of CCDC96 gene in human RPMI-8226 cells at 1 uM for 6 days by; type: functional, cell-based; conditions: time 6.0 day
RPMI-8226 [13] = experiment: Upregulation of CCR2 gene in human RPMI-8226 cells at 1 uM for 6 days by; type: functional, cell-based; conditions: time 6.0 day
RPMI-8226 [14] = experiment: Upregulation of CXCL12 gene in human RPMI-8226 cells at 1 uM for 6 days by; type: functional, cell-based; conditions: time 6.0 day
Outline: (§2)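 Human myeloma lines RPMI-8226 and MM.1S exposed to 1 μM DOT1L inhibitor, or DMSO, for 6 days. Whole-genome expression profiled on gene expression microarray.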

RPMI-8226 [15] = experiment: Upregulation of ENC1 gene in human RPMI-8226 cells at 1 uM for 6 days by; type: functional, cell-based; conditions: time 6.0 day; outline: as §2
RPMI-8226 [16] = experiment: Upregulation of GLYATL1 gene in human RPMI-8226 cells at 1 uM for 6 days by; type: functional, cell-based; conditions: time 6.0 day; outline: as §2
RPMI-8226 [17] = experiment: Upregulation of GPD2 gene in human RPMI-8226 cells at 1 uM for 6 days by; type: functional, cell-based; conditions: time 6.0 day; outline: as §2
RPMI-8226 [18] = experiment: Upregulation of HLA-DQB1 gene in human RPMI-8226 cells at 1 uM for 6 days by; type: functional, cell-based; conditions: time 6.0 day
RPMI-8226 [19] = experiment: Upregulation of HLA-DRB5 gene in human RPMI-8226 cells at 1 uM for 6 days by; type: functional, cell-based; conditions: time 6.0 day
RPMI-8226 [20] = experiment: Upregulation of IFITM1 gene in human RPMI-8226 cells at 1 uM for 6 days by; type: functional, cell-based; conditions: time 6.0 day
RPMI-8226 [21] = experiment: Upregulation of IFITM3 gene in human RPMI-8226 cells at 1 uM for 6 days by; type: functional, cell-based; conditions: time 6.0 day
RPMI-8226 [22] = experiment: Upregulation of IGFBP6 gene in human RPMI-8226 cells at 1 uM for 6 days by; type: functional, cell-based; conditions: time 6.0 day
RPMI-8226 [23] = experiment: Upregulation of LAMB3 gene in human RPMI-8226 cells at 1 uM for 6 days by; type: functional, cell-based; conditions: time 6.0 day
RPMI-8226 [24] = experiment: Upregulation of MMP9 gene in human RPMI-8226 cells at 1 uM for 6 days by; type: functional, cell-based; conditions: time 6.0 day
RPMI-8226 [25] = experiment: Upregulation of MS4A4A gene in human RPMI-8226 cells at 1 uM for 6 days by; type: functional, cell-based; conditions: time 6.0 day
RPMI-8226 [26] = experiment: Upregulation of PPP1R1C gene in human RPMI-8226 cells at 1 uM for 6 days by; type: functional, cell-based; conditions: time 6.0 day
RPMI-8226 [27] = experiment: Upregulation of RIMBP3 gene in human RPMI-8226 cells at 1 uM for 6 days by; type: functional, cell-based; conditions: time 6.0 day
RPMI-8226 [28] = experiment: Upregulation of SLC9A9 gene in human RPMI-8226 cells at 1 uM for 6 days by; type: functional, cell-based; conditions: time 6.0 day
RPMI-8226 [29] = experiment: Upregulation of SMIM14 gene in human RPMI-8226 cells at 1 uM for 6 days by; type: functional, cell-based; conditions: time 6.0 day
MM1.S [30] = experiment: Upregulation of ACOT11 gene in human MM1.S cells at 1 uM for 6 days by; type: functional, cell-based; conditions: time 6.0 day
MM1.S [31] = experiment: Upregulation of AMY1C gene in human MM1.S cells at 1 uM for 6 days by; type: functional, cell-based; conditions: time 6.0 day
MM1.S [32] = experiment: Upregulation of BHLHE22 gene in human MM1.S cells at 1 uM for 6 days by; type: functional, cell-based; conditions: time 6.0 day
MM1.S [33] = experiment: Upregulation of CARD6 gene in human MM1.S cells at 1 uM for 6 days by; type: functional, cell-based; conditions: time 6.0 day
MM1.S [34] = experiment: Upregulation of CLIP2 gene in human MM1.S cells at 1 uM for 6 days by; type: functional, cell-based; conditions: time 6.0 day; outline: as §2
MM1.S [35] = experiment: Upregulation of CXCL10 gene in human MM1.S cells at 1 uM for 6 days by; type: functional, cell-based; conditions: time 6.0 day; outline: as §2
MM1.S [36] = experiment: Upregulation of CXCL12 gene in human MM1.S cells at 1 uM for 6 days by; type: functional, cell-based; conditions: time 6.0 day; outline: as §2
MM1.S [37] = experiment: Upregulation of DDIT4L gene in human MM1.S cells at 1 uM for 6 days by; type: functional, cell-based; conditions: time 6.0 day; outline: as §2
MM1.S [38] = experiment: Upregulation of EMILIN2 gene in human MM1.S cells at 1 uM for 6 days by; type: functional, cell-based; conditions: time 6.0 day; outline: as §2
MM1.S [39] = experiment: Upregulation of GPD2 gene in human MM1.S cells at 1 uM for 6 days by; type: functional, cell-based; conditions: time 6.0 day; outline: as §2
MM1.S [40] = experiment: Upregulation of MILR1 gene in human MM1.S cells at 1 uM for 6 days by; type: functional, cell-based; conditions: time 6.0 day
MM1.S [41] = experiment: Upregulation of MMP9 gene in human MM1.S cells at 1 uM for 6 days by; type: functional, cell-based; conditions: time 6.0 day
MM1.S [42] = experiment: Upregulation of MYO1F gene in human MM1.S cells at 1 uM for 6 days by; type: functional, cell-based; conditions: time 6.0 day
MM1.S [43] = experiment: Upregulation of NREP gene in human MM1.S cells at 1 uM for 6 days by; type: functional, cell-based; conditions: time 6.0 day
MM1.S [44] = experiment: Upregulation of NRIP1 gene in human MM1.S cells at 1 uM for 6 days by; type: functional, cell-based; conditions: time 6.0 day
MM1.S [45] = experiment: Upregulation of PPP1R1C gene in human MM1.S cells at 1 uM for 6 days by; type: functional, cell-based; conditions: time 6.0 day
MM1.S [46] = experiment: Upregulation of RIMBP3 gene in human MM1.S cells at 1 uM for 6 days by; type: functional, cell-based; conditions: time 6.0 day
MM1.S [47] = experiment: Upregulation of SNX10 gene in human MM1.S cells at 1 uM for 6 days by; type: functional, cell-based; conditions: time 6.0 day
MM1.S [48] = experiment: Upregulation of XKR3 gene in human MM1.S cells at 1 uM for 6 days by; type: functional, cell-based; conditions: time 6.0 day

## CC(C)N(C[C@H]1O[C@@H](n2cnc3c(N)ncnc32)[C@H](O)[C@@H]1O)[C@H]1C[C@@H](CCc2nc3cc(C(C)(C)C)ccc3[nH]2)C1 [PINOMETOSTAT]
RPMI-8226 [1]
  Activity: 22.4%
MM1.S [2]
  Activity: 3.11%
MM1.S [3]
  Activity: 0.083%
MM1.S [4]
  Activity: 0.06%
RPMI-8226 [5]
  Activity: Active
MM1.S [6]
  Activity: Active
RPMI-8226 [7]
  Activity: Active

## CC(C)N(CCCNC(=O)Nc1ccc(C(C)(C)C)cc1)C[C@H]1O[C@@H](n2cc(Br)c3c(N)ncnc32)[C@H](O)[C@@H]1O
MM1.S [8]
  Activity: Active
RPMI-8226 [9]
  Activity: Active
RPMI-8226 [10]
  Activity: Active
RPMI-8226 [11]
  Activity: Active
RPMI-8226 [12]
  Activity: Active
RPMI-8226 [13]
  Activity: Active
RPMI-8226 [14]
  Activity: Active
RPMI-8226 [15]
  Activity: Active
RPMI-8226 [16]
  Activity: Active
RPMI-8226 [17]
  Activity: Active
RPMI-8226 [18]
  Activity: Active
RPMI-8226 [19]
  Activity: Active
RPMI-8226 [20]
  Activity: Active
RPMI-8226 [21]
  Activity: Active
RPMI-8226 [22]
  Activity: Active
RPMI-8226 [23]
  Activity: Active
RPMI-8226 [24]
  Activity: Active
RPMI-8226 [25]
  Activity: Active
RPMI-8226 [26]
  Activity: Active
RPMI-8226 [27]
  Activity: Active
RPMI-8226 [28]
  Activity: Active
RPMI-8226 [29]
  Activity: Active
MM1.S [30]
  Activity: Active
MM1.S [31]
  Activity: Active
MM1.S [32]
  Activity: Active
MM1.S [33]
  Activity: Active
MM1.S [34]
  Activity: Active
MM1.S [35]
  Activity: Active
MM1.S [36]
  Activity: Active
MM1.S [37]
  Activity: Active
MM1.S [38]
  Activity: Active
MM1.S [39]
  Activity: Active
MM1.S [40]
  Activity: Active
MM1.S [41]
  Activity: Active
MM1.S [42]
  Activity: Active
MM1.S [43]
  Activity: Active
MM1.S [44]
  Activity: Active
MM1.S [45]
  Activity: Active
MM1.S [46]
  Activity: Active
MM1.S [47]
  Activity: Active
MM1.S [48]
  Activity: Active

From ChEMBL document CHEMBL5712901, “DOT1L inhibition blocks multiple myeloma cell proliferation by suppressing IRF4-MYC signaling” (2019)
